What all share (format): cell-based, human
Assay [1] has as its system HEK-CLR-RAMP1 cells. Nature of the assay: Endocytosis and degradation of internalized 125I-His8-CGRP. The conditions noted are these: 30 min after internalization; SM-19712 10 μM, bafilomycin A1 0.15 or 1 μM.
Assay [2] has as its system HEK-CLR-RAMP1 cells. Nature of the assay: CLR and RAMP1 endocytosis and recycling. In a few lines:
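Surface CLR and RAMP1 on HEK-CLR-RAMP1 cells were antibody-labelled via HA11 and Myc epitopes (1:100, 30 min, 37°C). Cells then received CGRP 100 nM for 1 h, were washed, and recovered 0–6 h in CGRP-free medium. Cells were either treated with SM-19712 10 μM (20–60 min preincubation, kept throughout) or transfected 72 h earlier with ECE-1 vs non-targeting siRNA. Confocal scoring gave % total cellular fluorescence at plasma membrane at 6 h.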

The subject of assay [3] is HEK-CLR-RAMP1+βARR2-GFP cells. Nature of the assay: Trafficking and colocalization of β-arrestin2-GFP and CLR/RAMP1. The conditions noted are these: recovery up to 4 h in CGRP-free medium. The procedure, abridged:
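HEK-CLR-RAMP1 cells transiently transfected with β-arrestin2-GFP had surface CLR (HA11) and RAMP1 (Myc) labelled. Cells were given CGRP (2 min to 1 h), washed, and recovered in CGRP-free medium for 1–4 h. SM-19712 10 μM, bafilomycin A1 0.15 or 1 μM, or DMSO was preincubated 20–60 min and kept throughout. After PFA fixation and confocal imaging, β-arrestin2/CLR endosomal colocalization coefficient was measured at 4 h recovery.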

The test system of assay [4] is HEK-CLR-RAMP1 cells. Nature of the assay: CGRP-induced Ca2+ signaling, desensitization and resensitization. The conditions noted are these: SM-19712 10 μM. In a few lines:
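HEK-CLR-RAMP1 cells were loaded with Fura-2AM; [Ca2+]i read at 37°C. Single challenge used CGRP 30 nM. For desensitization/resensitization: CGRP 100 nM or vehicle (1 h, 37°C), wash, 0–6 h recovery, CGRP 30 nM rechallenge. Variants: SM-19712 10 μM (20–60 min preincubation, kept throughout); ECE-1 or non-targeting siRNA pools, 72 h; transient ECE-1a-d-GFP. Response given as % of vehicle-treated cells, n ≥ 3.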

For a further assay, the system named is SK-N-MC cells. The assay can be described thus: CGRP-induced Ca2+ signaling, desensitization and resensitization. The conditions noted are these: SM-19712 10 μM. The procedure, abridged: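 SK-N-MC cells (endogenous CLR/RAMP1) were loaded with Fura-2AM for [Ca2+]i at 37°C. Single challenge used CGRP 100 nM. Desensitization: CGRP 100 nM or vehicle (1 h, 37°C), wash, CGRP-free recovery (4 h for resensitization), then CGRP 100 nM rechallenge. SM-19712 10 μM or DMSO was preincubated 20–60 min and kept throughout. Response was expressed as % of vehicle-treated cells.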

For another assay, the system named is HEK-AT1AR cells. Nature of the assay: Resensitization of ATII-induced Ca2+ signaling. The conditions noted are these: SM-19712 10 μM, 20 min and 2 h recovery. In a few lines: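 HEK-AT1AR cells were exposed to ATII (100 nM) or vehicle for 1 h at 37°C, washed, and allowed to recover in agonist-free medium at 37°C. They were then rechallenged with ATII (100 nM) while [Ca2+]i was measured. The [Ca2+]i change is expressed as % of the vehicle-pretreated response. Inhibitor (10 μM) or DMSO was preincubated 20–60 min and kept in buffers throughout. Mean ± SE, n ≥ 3.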

Another assay deals with A549 cells. Nature of the assay: Resensitization of ATII-induced Ca2+ signaling. The conditions noted are these: ATII 1 μM 1 h, 1 h recovery; SM-19712 10 μM; endogenous AT1AR and ECE-1. In a few lines:
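A549 cells (native AT1AR, ECE-1) were loaded with Fura-2AM for [Ca2+]i at 37°C. They were preincubated with ATII 1 μM or vehicle (1 h, 37°C), washed, recovered 1 h, then rechallenged with ATII 1 μM. SM-19712 10 μM or DMSO was preincubated 20–60 min and kept throughout. Response was expressed as % of vehicle-treated cells.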

For a further assay, the system named is HEK cells. The assay can be described thus: BK-induced Ca2+ signaling, desensitization and resensitization. The conditions noted are these: SM-19712 10 μM. The procedure, abridged: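 HEK cells with native B2R were loaded with Fura-2AM and [Ca2+]i read at 37°C, on coverslips or in suspension. Cells were preincubated with BK 100 nM or vehicle (10 min, 37°C), washed, recovered 0–120 min, then rechallenged with BK 100 nM. SM-19712 10 μM, bafilomycin A1 0.15 or 1 μM, or DMSO was preincubated 20–60 min and kept in buffers throughout.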

A further assay deals with HEK-B2R cells. The assay can be described thus: B2R recycling and colocalization with β-arrestin2-GFP. The conditions noted are these: SM-19712 10 μM. In a few lines: (§1)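 HEK cells stably expressing HA-tagged B2R or B2R-V2RCT were transiently transfected with β-arrestin2-GFP. Surface receptors were labelled with anti-HA11 (1:100, 30 min, 37°C), then given BK 100 nM for 10 min and recovered in BK-free medium (B2R 1 h; B2R-V2RCT 2 h). SM-19712 10 μM or DMSO was preincubated 20–60 min and kept throughout. Cells were PFA-fixed for confocal imaging; plasma-membrane fraction of fluorescence and colocalization coefficient (0–1) were scored in >20 cells/experiment, n ≥ 3.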

For another assay, the system named is HEK-B2R-V2RCT cells. Nature of the assay: B2R-V2RCT recycling and colocalization with β-arrestin2-GFP. The conditions noted are these: 2 h recovery, SM-19712 10 μM. The procedure, abridged: as §1

Where “and” joins values, the source holds several entries; their conditions need not be identical. Equal entries are not always repeated.

Consider `Cc1nn(-c2ccccc2)c(NC(=O)NS(=O)(=O)c2ccc(Cl)cc2)c1C#N.[Na]` [SM-19712], for which the “Effect on degradation of internalized 125I-His8-CGRP” value in the assay with HEK-CLR-RAMP1 cells [1] is listed as “prevented degradation”. Also, the “Inhibition of recycling of CLR (CLR at the plasma membrane)” value with HEK-CLR-RAMP1 cells [2] (6 h recovery after CGRP 100 nM 1 h, SM-19712 10 μM, siRNA 72 h) is reported as more than 50%. Further, the “Effect on localization of CLR/RAMP1 after recovery in CGRP-free medium” value in the assay with HEK-CLR-RAMP1 cells [2] (CGRP 100 nM 1 h, wash, 6 h recovery) was “caused their retention in endosomes even at 6 h”. In addition, the “Effect on localization of CLR (RAMP1) and β-arrestin2 during recovery” value in assay [3] is on record as “caused their retention in endosomes”. Besides, the “Effect on response to a single challenge with CGRP ([Ca2+]i)” value in the assay on HEK-CLR-RAMP1 cells [4] (CGRP 30 nM) and in the assay on SK-N-MC cells (CGRP 100 nM) was “did not affect magnitude or duration” throughout. Moreover, the “Effect on desensitization of CGRP-induced Ca2+ signaling” value with HEK-CLR-RAMP1 cells [4] and in the assay on SK-N-MC cells was “did not affect desensitization” in each case. For the same molecule, the “Effect on resensitization of CGRP-induced Ca2+ signaling” value in the assay with HEK-CLR-RAMP1 cells [4] (0–6 h recovery) is “strongly inhibited resensitization at all times”. Besides, the “Inhibition of resensitization of CGRP-induced Ca2+ signaling” value with SK-N-MC cells (4 h recovery) turned out to be 33%. The “Effect on resensitization of ATII-induced Ca2+ signaling” value with HEK-AT1AR cells was “did not affect resensitization at either time”. In addition, the “Effect on resensitization of responses to ATII” value in the assay with A549 cells is on record as “did not affect resensitization”. For the same molecule, the “Effect on response to a single BK challenge ([Ca2+]i)” value in the assay with HEK cells (BK 100 nM, thiorphan 1 μM, phosphoramidon 1 μM) is reported as “did not affect responses to a single BK challenge”. For the same molecule, the “Effect on desensitization of BK-induced Ca2+ signaling” value with HEK cells (bafilomycin A1 0.15 or 1 μM) was “had no effect”. The “Effect on resensitization of BK-induced Ca2+ signaling” value in the assay on HEK cells (bafilomycin A1 0.15 or 1 μM, 0–120 min recovery) was “had no effect”. For the same molecule, the “Effect on colocalization coefficient of β-arrestin2 and B2R” value with HEK-B2R cells (1 h recovery) is “did not affect colocalization with B2R”. Moreover, in the assay on HEK-B2R cells (BK 100 nM 10 min, 1 h recovery), the “Reduction of recycling of B2R” value is less than 10%. The “Effect on BK-induced trafficking of B2R and β-arrestin2” value in the assay on HEK-B2R cells (BK 100 nM 10 min, 60 min recovery) is “did not affect this trafficking”. For the same molecule, in the assay on HEK-B2R-V2RCT cells, the “Change of colocalization coefficient of B2R-V2RCT with β-arrestin2” value is listed as “twofold increase”. Moreover, the “Effect on localization of B2R-V2RCT during recovery” value with HEK-B2R-V2RCT cells (BK 100 nM 10 min) is reported as “causing it retention in endosomes with β-arrestin2”. Also, the “Reduction of recycling of B2R-V2RCT” value with HEK-B2R-V2RCT cells (BK 100 nM 10 min) is ~50% and > 50%.

Source of the values: article PMC2099187 (The Journal of Cell Biology, 2007).
